Consider 1 compound from ChEMBL document CHEMBL4024790 (J Med Chem, 2018).

Active and inactive are the calls of the source. No cut-off for these calls is given here.

Data set [1] concerns Liver. Description: Drug metabolism in dog liver microsomes assessed as 1-(7-methyl-5-(1-methyl-5-(5-(trifluoromethyl)pyridin-2-yl)-1H-pyrazol-4-yl)imidazo[1,5-f][1,2,4]triazin-4-yl)azetidin-3-ol formation at 1 to 50 uM after 1 hr by LC-MS/MS analysis. The class given is ADME, Canis lupus familiaris, microsome. An outline of the steps: (§1)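 Rat, dog or human liver microsomes or hepatocytes (P450 0.35–0.5 µM final) incubated with compound at 1, 10 or 50 µM in 100 mM phosphate buffer with 1 mM NADP regenerating system, 37°C for 1 h; quenched with 4 volumes acetonitrile, centrifuged, supernatant evaporated, reconstituted in 5% aqueous acetonitrile and analysed by reversed-phase LC.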

In data set [2] the test system is Liver. Put plainly: Drug metabolism in rat liver microsomes assessed as 1-(7-methyl-5-(1-methyl-5-(5-(trifluoromethyl)pyridin-2-yl)-1H-pyrazol-4-yl)imidazo[1,5-f][1,2,4]triazin-4-yl)azetidin-3-ol formation at 1 to 50 uM after 1 hr by LC-MS/MS analysis. The class given is ADME, microsome. Summed up:
as §1

Data set [3] relates to Rattus norvegicus. Put plainly: Reversal of MK-801-induced disruption of low frequency cortical delta oscillation in Sprague-Dawley rat brain at 0.03 mg/kg, iv measured up to 55 mins by electrophysiology method. The class given is functional, organism-based.
For data set [4], the species on record is Rattus norvegicus.
The next data set has as its target Cytochrome P450 2C19 (Homo sapiens, UniProt P33261). Description: Time-dependant inhibition of recombinant human CYP2C19. The class given is ADME. Particulars: recombinant enzyme.
Data set [5] is described as follows: Tmax in Wistar Han rat at 5 mg/kg, po administered via gavage by LC-MS/MS analysis. The class given is ADME, organism-based. Particulars: in vivo.
A short description of data set [6]: AUC (0 to infinity) in beagle dog at 5 mg/kg, po administered via gavage by LC-MS/MS analysis. The class given is ADME, organism-based, Canis lupus familiaris. On the set-up: dose 5 mg/kg, route oral, time infinity. Particulars: in vivo.
For data set [7], the species on record is Mus musculus. Description: Increase in cGMP level in CD-1 mouse brain hippocampus assessed as unbound brain concentration required to show the effect by immunoassay. The class given is functional. An outline of the steps:
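CD-1 mice dosed SC (solution in 20% SBE-β-CD with 2 molar equivalents 1N HCl, 1 mL/kg); euthanized by focused microwave irradiation of brain; cortex, striatum, hippocampus homogenized in 0.5 N HCl, centrifuged; cyclic nucleotides in supernatant by enzyme immunoassay. Unbound brain exposure from satellite animals; dose-response and time-course data combined with linear model; one-way ANOVA with Fisher's PLSD.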

The nature of data set [8]: Ratio of unbound brain concentration to unbound plasma concentration in po dosed beagle dog. The class given is ADME, organism-based, Canis lupus familiaris. Particulars: brain and plasma, read-out: K(p,uu,brain). Summed up:
(§2)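 Compound given sc to mice, iv and/or sc to rats, po to dogs and sc to monkeys; sc doses as a solution in 20% SBE-BCD + 2 molar equiv 1N HCl. Plasma, whole brain and CSF taken at matched times from 2 min to 24 h and quantified by LC-MS/MS. Fraction unbound in plasma and brain homogenate (diluted 4-fold, dilution factor 5 applied) by 6 h equilibrium dialysis against phosphate buffer at 37°C.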

For data set [9], the system named is Liver. Put plainly: Drug metabolism in human liver microsomes assessed as 1-(7-methyl-5-(1-methyl-5-(5-(trifluoromethyl)pyridin-2-yl)-1H-pyrazol-4-yl)imidazo[1,5-f][1,2,4]triazin-4-yl)azetidin-3-ol formation at 1 to 50 uM after 1 hr by LC-MS/MS analysis. The class given is ADME, microsome. Summed up:
as §1

The species entered for data set [10] is Mus musculus. Description: Increase in cGMP level in CD-1 mouse brain striatum by immunoassay. The class given is functional. An outline of the steps: (§3)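 CD-1 mice given compound; brains fixed by focused microwave irradiation, and cortex, striatum and hippocampus dissected and homogenized in 0.5 N HCl, then centrifuged. cGMP in the supernatant measured by enzyme immunoassay. Unbound brain concentration taken from satellite animals. Dose-response and time-course data combined, and a linear Cbu–cGMP model fitted. The Cbu E50 is the projected Cbu giving a 50% rise in cGMP. Statistics by one-way ANOVA with Fisher's PLSD, p<0.05.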

Data set [11] is filed under the species Rattus norvegicus. Put plainly: Cardiotoxicity in rat up to 1 month by microscopic method. The class given is toxicity.
For data set [12], the species on record is Mus musculus. Put plainly: Increase in cGMP level in CD-1 mouse brain striatum assessed as unbound brain concentration required to show the effect by immunoassay. The class given is functional. Summed up:
as §3

The next data set concerns the target Cytochrome P450 2D6 (Homo sapiens, UniProt P10635). Description: Inhibition of recombinant human CYP2D6. Particulars: recombinant enzyme. The class given is ADME.
Data set [13] in a line: Drug metabolism in human hepatocytes assessed as 1-(7-methyl-5-(1-methyl-5-(5-(trifluoromethyl)pyridin-2-yl)-1H-pyrazol-4-yl)imidazo[1,5-f][1,2,4]triazin-4-yl)azetidin-3-ol formation at 1 to 50 uM after 1 hr by LC-MS/MS analysis. The class given is ADME, cell-based, Hepatocyte. Summed up:
as §1

The nature of data set [14]: Drug metabolism in human hepatocytes assessed as 3-(7-methyl-5-(1-methyl-5-(5-(trifluoromethyl)pyridin-2-yl)-1H-pyrazol-4-yl)imidazo[1,5-f][1,2,4]triazin-4-ylamino)propanoic acid formation at 1 to 50 uM after 1 hr by LC-MS/MS analysis. The class given is ADME, cell-based, Hepatocyte. Summed up:
as §1

Data set [15] can be described thus: Ratio of unbound brain concentration to unbound plasma concentration in po dosed Cynomolgus monkey. The class given is ADME, organism-based, Macaca fascicularis. Particulars: brain and plasma, read-out: K(p,uu,brain).
A short description of data set [16]: Plasma clearance in beagle dog at 0.3 mg/kg, iv by LC-MS/MS analysis. The class given is ADME, organism-based, Canis lupus familiaris. Summed up: (§4)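 Single iv dose to male Wistar-Han rats (1 mg/kg) or dogs (0.3 mg/kg), given as a solution in 20% (w/v) SBECD with HCl. Dose volume 1 mL/kg in rats and 0.4 mL/kg in dogs. Blood taken by carotid artery cannula from 2 min to 24 h into K2EDTA (rat) or K3EDTA (dog) tubes. Plasma analysed by LC-MS/MS with positive electrospray after acetonitrile precipitation with internal standard.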

Data set [17] deals with T1, Cytochrome P450 1A2 (Homo sapiens, UniProt P05177).
T1 sequence (P05177 whole entry): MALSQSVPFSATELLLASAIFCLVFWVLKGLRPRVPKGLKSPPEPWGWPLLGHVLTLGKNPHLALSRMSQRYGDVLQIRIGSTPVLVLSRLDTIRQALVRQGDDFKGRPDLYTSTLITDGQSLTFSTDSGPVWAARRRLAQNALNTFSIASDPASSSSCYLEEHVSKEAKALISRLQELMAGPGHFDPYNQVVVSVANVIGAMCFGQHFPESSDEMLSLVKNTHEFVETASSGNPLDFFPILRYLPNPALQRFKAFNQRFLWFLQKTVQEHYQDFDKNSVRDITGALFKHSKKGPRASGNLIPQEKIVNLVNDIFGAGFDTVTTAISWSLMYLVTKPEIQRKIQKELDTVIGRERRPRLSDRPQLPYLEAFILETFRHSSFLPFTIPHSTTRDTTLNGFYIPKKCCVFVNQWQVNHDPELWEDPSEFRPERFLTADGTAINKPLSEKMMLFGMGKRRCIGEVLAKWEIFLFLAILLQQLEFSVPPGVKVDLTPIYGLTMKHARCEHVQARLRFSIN
Put plainly: Inhibition of recombinant human CYP1A2. The class given is ADME. Particulars: recombinant enzyme.

The target in data set [18] is T1, Cytochrome P450 1A2. Description: Induction of CYP1A2 (unknown origin). The class given is ADME.
Data set [19] can be described thus: Ratio of unbound brain concentration to unbound plasma concentration in sc dosed CD-1 mouse. The class given is ADME, organism-based. Particulars: brain and plasma, read-out: K(p,uu,brain). An outline of the steps: as §2
A further data set addresses Cytochrome P450 2C9 (Homo sapiens, UniProt P11712). Put plainly: Inhibition of recombinant human CYP2C9. The class given is ADME. Particulars: recombinant enzyme.
Data set [20] is described as follows: Terminal half life in beagle dog at 0.3 mg/kg, iv by LC-MS/MS analysis. Particulars: in vivo, read-out: beta t1/2 (converted). The class given is ADME, organism-based, Canis lupus familiaris. Summed up:
as §4

Chain of Cytochrome P450 2C9 (P11712 whole entry): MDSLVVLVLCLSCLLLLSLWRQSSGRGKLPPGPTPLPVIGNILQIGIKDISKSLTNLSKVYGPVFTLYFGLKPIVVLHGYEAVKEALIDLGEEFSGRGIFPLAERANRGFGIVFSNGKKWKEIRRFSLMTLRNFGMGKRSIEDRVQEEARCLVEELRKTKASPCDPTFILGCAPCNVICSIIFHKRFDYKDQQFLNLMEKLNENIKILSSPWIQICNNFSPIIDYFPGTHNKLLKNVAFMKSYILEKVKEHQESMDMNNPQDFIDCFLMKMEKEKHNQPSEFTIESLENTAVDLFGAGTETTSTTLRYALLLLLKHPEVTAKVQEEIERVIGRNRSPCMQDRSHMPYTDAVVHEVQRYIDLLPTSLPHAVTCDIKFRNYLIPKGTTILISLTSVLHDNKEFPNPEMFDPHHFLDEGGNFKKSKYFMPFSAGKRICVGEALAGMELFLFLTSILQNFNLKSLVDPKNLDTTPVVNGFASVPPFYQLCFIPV
Chain of Cytochrome P450 2C19 (P33261 whole entry): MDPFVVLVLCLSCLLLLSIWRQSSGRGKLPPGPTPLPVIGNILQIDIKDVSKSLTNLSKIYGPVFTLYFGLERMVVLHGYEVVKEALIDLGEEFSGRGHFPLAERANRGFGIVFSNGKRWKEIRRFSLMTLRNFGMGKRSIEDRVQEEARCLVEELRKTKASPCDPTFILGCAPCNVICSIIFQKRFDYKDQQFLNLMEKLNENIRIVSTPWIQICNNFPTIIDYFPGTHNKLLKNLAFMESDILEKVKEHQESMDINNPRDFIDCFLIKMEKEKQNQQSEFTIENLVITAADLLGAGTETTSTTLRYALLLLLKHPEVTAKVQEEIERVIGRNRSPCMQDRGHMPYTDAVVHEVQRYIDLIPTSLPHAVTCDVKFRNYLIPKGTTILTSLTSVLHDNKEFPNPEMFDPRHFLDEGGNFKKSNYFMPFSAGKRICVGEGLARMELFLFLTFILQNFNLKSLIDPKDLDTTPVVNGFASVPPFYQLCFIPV
Chain of Cytochrome P450 2D6 (P10635 whole entry): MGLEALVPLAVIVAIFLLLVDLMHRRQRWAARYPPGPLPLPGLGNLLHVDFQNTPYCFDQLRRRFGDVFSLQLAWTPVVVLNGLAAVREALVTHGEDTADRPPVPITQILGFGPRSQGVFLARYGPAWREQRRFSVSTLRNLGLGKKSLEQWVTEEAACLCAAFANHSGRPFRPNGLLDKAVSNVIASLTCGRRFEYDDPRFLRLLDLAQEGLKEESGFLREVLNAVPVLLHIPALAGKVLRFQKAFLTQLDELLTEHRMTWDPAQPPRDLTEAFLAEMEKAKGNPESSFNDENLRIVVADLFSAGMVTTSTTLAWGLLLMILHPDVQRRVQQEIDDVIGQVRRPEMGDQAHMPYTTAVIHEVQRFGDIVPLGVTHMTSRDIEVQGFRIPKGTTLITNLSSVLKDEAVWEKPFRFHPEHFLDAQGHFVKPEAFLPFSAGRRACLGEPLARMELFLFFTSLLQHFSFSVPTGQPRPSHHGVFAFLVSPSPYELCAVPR

For the compound `Cc1nc(-c2cnn(C)c2-c2ccc(C(F)(F)F)cn2)c2c(N3CCC3)ncnn12` [PF-05180999], the Drug metabolism result (in the data set on Liver [1]; in the data set with Liver [2]; in the data set with Liver [9]; in data set [13]; in data set [14]) was “Metabolite_Detected” in each case. Moreover, the outcome with Rattus norvegicus [3] was inactive. In the data set listed under Rattus norvegicus [4], the fIC50 came to 9 nM. Further, the TDI result on Cytochrome P450 2C19 is recorded as “Not Active”. The Tmax in [5] amounted to 4.8 min. Further, in [6], the total exposure AUC(0-inf) came out at 4120 ng·h/mL. The fEC50 worked out at 116.3 nM in the data set filed under Mus musculus [7] and 98 nM in the data set listed under Mus musculus [12]. In addition, the Kp uu in data set [8] was 0.58; in data set [15] it was 0.6; in data set [19] it was 0.51. For the same compound, the figures for the Activity entry in the data set listed under Mus musculus [10], in the data set filed under Rattus norvegicus [11] and at Cytochrome P450 1A2 [18] were “Dose-dependent effect”, “Non-Toxic” and “Not Active”, respectively. Besides, the “inhibition (INH)” value on Cytochrome P450 2D6, on Cytochrome P450 1A2 [17] and at Cytochrome P450 2C9 was “Not Active” each time. In [16], this compound showed a clearance of 12.3 mL/min/kg. Further, the half-life in data set [20] is 5 h.
